Experiments:
[1] = Solubility at 22 degC in culture medium in presence of 5% fetal calf serum; format: physicochemical
Outline: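 Solubility of the HCl salts is determined in culture medium containing 5% fetal calf serum at 22 °C.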

HT-29 [2] = assay: Metabolic stability in human HT-29 multicellular layer assessed as apparent first-order rate constant under anoxic condition; format: ADME, cell-based
Outline: (§1)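 Stirred single-cell suspensions of anoxic HT29 cells are exposed for 3 h at a drug concentration giving roughly one log kill by 1 h. Clonogenic survival is followed, and extracellular drug is monitored by HPLC. Concentration-time data are fitted for the apparent first-order metabolic rate constant k_met, scaled to MCL cell density. CT₁₀ and M₁₀ (drug metabolized at 10% survival) are interpolated from the fitted PK/PD model.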

HT-29 [3] = assay: Drug metabolism in human HT-29 cells assessed as amount of drug metabolized for one log of cell kill at their CT10 concentration for 1 hr; format: ADME, cell-based; details: ht-29, 1 h; outline: as §1
HT-29 [4] = assay: Cytotoxicity against human HT-29 cells after 4 hrs under strict hypoxic condition; format: functional, cell-based; details: Homo sapiens, HT-29, 4 h
HT-29 [5] = assay: Hypoxic cytotoxicity ratio, ratio of aerobic IC50 to anoxic IC50 for human HT-29 cells; format: functional
SiHa [6] = assay: Cytotoxicity against human SiHa cells after 4 hrs under strict hypoxic condition; format: functional, cell-based; details: Homo sapiens, SiHa, 4 h
SiHa [7] = assay: Hypoxic cytotoxicity ratio, ratio of aerobic IC50 to anoxic IC50 for human SiHa cells; format: functional
HT-29 [8] = assay: Cytotoxicity against human HT-29 cells assessed as AUC-time curve providing 10% surviving fraction by clonogenic assay; format: functional
[9] = culture medium with 5% fetal calf serum, read-out: solubility

Row | SMILES | solubility ([1]; serum) | Activity (HT-29 [2]) | Activity (HT-29 [3]; 1 h) | solubility [1, 9] | IC50 (HT-29 [4]) | Ratio IC50 (HT-29 [5]) | IC50 (SiHa [6]) | Ratio IC50 (SiHa [7]) | Activity (HT-29 [8]) | Activity (HT-29 [3])
1 | CN(C)CCNc1n[n+]([O-])c2cc3c(cc2[n+]1[O-])OCO3 | > 50 mM | 0.87 min⁻¹ | 4310 µM |  |  |  |  |  |  | 
2 | Nc1n[n+]([O-])c2cc3c(cc2[n+]1[O-])OCC3 |  |  |  | 0.1 mM | 117 µM | 4 | 23 µM |  |  | 
3 | CCc1n[n+]([O-])c2cc3c(cc2[n+]1[O-])CC(CO)C3 (stereo not given) |  | 0.47 min⁻¹ |  | 5 mM | 17 µM | 45 | 6.5 µM | 48 | 49.7 µM·h | 2096 µM
4 | [O-][n+]1nc(NCCCN2CCOCC2)[n+]([O-])c2cc3c(cc21)OCC3 |  | 0.2 min⁻¹ |  | > 49 mM | 22 µM | 8 | 3.4 µM | 28 | 116 µM·h | 2660 µM
5 | CCNc1n[n+]([O-])c2cc3c(cc2[n+]1[O-])CN(C)CC3 |  |  |  | > 47 mM | 2.6 µM | 59 | 1.1 µM | 100 |  | 
6 | CCc1n[n+]([O-])c2cc3c(cc2[n+]1[O-])CN(C)CC3 |  |  |  | > 47 mM | 13.1 µM | 2 | 3.1 µM | 6 |  | 
7 | CN(C)CCNc1n[n+]([O-])c2cc3c(cc2[n+]1[O-])OCC3 |  | 0.6 min⁻¹ |  | 49 mM | 5.2 µM | 46 | 1.9 µM | 128 | 43.3 µM·h | 3000 µM
8 | CCN(CC)CCNc1n[n+]([O-])c2cc3c(cc2[n+]1[O-])OCC3 |  | 0.26 min⁻¹ |  | 47 mM | 10 µM | 113 | 3.4 µM | 122 | 58 µM·h | 1718 µM
9 | [O-][n+]1nc(NCCCN2CCOCC2)[n+]([O-])c2cc3c(cc21)CCO3 |  | 0.23 min⁻¹ |  | 46 mM | 49 µM | 6 | 29 µM | 14 | 82.1 µM·h | 2155 µM
10 | CCNc1n[n+]([O-])c2cc3c(cc2[n+]1[O-])CC(N(C)C)C3 (stereo not given) |  |  |  | 46 mM |  |  |  |  |  | 
11 | CCN1Cc2cc3c(cc2C1)[n+]([O-])c(N)n[n+]3[O-] |  | 2.2 min⁻¹ |  | 6 mM | 1.5 µM |  | 0.8 µM | 80 | 8.1 µM·h | 2022 µM
12 | CC1Cc2cc3c(cc2C1)[n+]([O-])c(CCCO)n[n+]3[O-] (stereo not given) |  | 0.24 min⁻¹ |  | 10 mM | 13 µM | 80 | 8 µM | 104 | 85.3 µM·h | 2394 µM
13 | CN(C)CCNc1n[n+]([O-])c2c3c(ccc2[n+]1[O-])OCCC3 |  | 0.59 min⁻¹ |  | 47 mM | 4.1 µM | 14 | 0.7 µM | 66 | 46.1 µM·h | 3124 µM
14 | CC1Cc2cc3c(cc2C1)[n+]([O-])c(CCCN1CCOCC1)n[n+]3[O-] (stereo not given) |  | 0.96 min⁻¹ |  | 36 mM |  |  |  |  |  | 2059 µM
15 | Nc1n[n+]([O-])c2cc3c(cc2[n+]1[O-])CCC3 |  | 0.47 min⁻¹ |  | 3 mM | 15.2 µM | 27 | 8.3 µM | 31 | 106 µM·h | 7735 µM
16 | CCN(CC)CCNc1n[n+]([O-])c2cc3c(cc2[n+]1[O-])CCC3 |  | 1.08 min⁻¹ |  | 48 mM | 4.1 µM | 61 | 1.1 µM | 133 | 36.3 µM·h | 4521 µM
17 | [O-][n+]1nc(NCCN2CCCCC2)[n+]([O-])c2ccc3c(c21)CCC3 |  | 1.6 min⁻¹ |  | 36 mM | 4.9 µM | 53 | 1 µM | 51 | 27.2 µM·h | 5022 µM
18 | [O-][n+]1nc(NCCCN2CCOCC2)[n+]([O-])c2ccc3c(c21)CCC3 |  | 0.2 min⁻¹ |  | 46 mM | 38 µM | 24 | 13.9 µM | 33 | 176.4 µM·h | 4108 µM
19 | CC1Cc2cc3c(cc2C1)[n+]([O-])c(NCCN(C)C)n[n+]3[O-] (stereo not given) |  | 1.49 min⁻¹ |  | > 49 mM | 3.5 µM | 54 | 1.4 µM | 97 | 23 µM·h | 3057 µM
20 | CC1Cc2cc3c(cc2C1)[n+]([O-])c(NCCCN1CCOCC1)n[n+]3[O-] (stereo not given) |  | 0.13 min⁻¹ |  | > 49 mM | 19 µM | 25 | 8.4 µM | 50 | 122.9 µM·h | 1903 µM
21 | [O-][n+]1nc(NCCCN2CCOCC2)[n+]([O-])c2cc3c(cc21)CCC3 |  | 0.19 min⁻¹ |  | 48 mM | 21.4 µM | 20 | 8.8 µM | 44 | 76.2 µM·h | 1715 µM
22 | CCN(CC)CCNc1n[n+]([O-])c2c3c(ccc2[n+]1[O-])CCC3 |  | 0.97 min⁻¹ |  | > 49 mM | 4.2 µM | 17 | 0.9 µM | 64 | 35.1 µM·h | 3806 µM
23 | CCCN(CCC)CCNc1n[n+]([O-])c2c3c(ccc2[n+]1[O-])CCC3 |  | 0.73 min⁻¹ |  | 40 mM | 12.4 µM | 7 | 3.3 µM | 23 | 66.3 µM·h | 5626 µM
24 | [O-][n+]1nc(NCCCN2CCOCC2)[n+]([O-])c2cc3c(cc21)CCCC3 |  | 0.69 min⁻¹ |  | 49 mM | 6.3 µM | 25 | 2.6 µM | 54 | 41.6 µM·h | 3294 µM
25 | CN(C)CCNc1n[n+]([O-])c2c3c(ccc2[n+]1[O-])CCCC3 |  | 1.78 min⁻¹ |  | 47 mM | 3.4 µM | 18 | 1 µM | 64 | 19.5 µM·h | 4223 µM
26 | CN(C)CCNc1n[n+]([O-])c2cc3c(cc2[n+]1[O-])CCCCC3 |  | 1.52 min⁻¹ |  | > 53 mM | 5.2 µM | 54 | 1.2 µM | 88 | 30.6 µM·h | 5404 µM
